# Reference: ChEMBL document CHEMBL1828568, “Novel imaging agents for β-amyloid plaque based on the N-benzoylindole core” (Bioorg Med Chem Lett, 2011)
# The source made the active and inactive calls. The rule behind the calls is not given here.
# Legend:
# Mus musculus [1] = species: Mus musculus; assay: Binding affinity to beta-amyloid plaque in APP/PS1 transgenic mouse C57 brain after 20 mins by fluorescent staining with thioflavin-S; type: tissue-based; conditions: tested as the 125I-labelled form
# [2] = Displacement of [125I]TZDM from amyloid beta (1 to 40) aggregates after 2 hrs by gamma counting
# Procedure, shortened: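 Competition binding against [125I]TZDM as radiolabeled standard, using Aβ1–40 aggregates; run in triplicate, results as mean ± SD.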
# Mus musculus [3] = species: Mus musculus; assay: Binding affinity to beta-amyloid plaque in APP/PS1 transgenic mouse C57 brain after 20 mins by autoradiography; type: tissue-based; conditions: tested as the 125I-labelled form
# Procedure, shortened: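 In vitro autoradiography of brain sections from AD model mice (C57, APP/PS1), labeled with the 125I-iodinated tracer.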
# [4] = Binding affinity to amyloid beta fibrils
# Procedure, shortened: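 Competitive binding to Aβ1–40 aggregates, with [125I]TZDM as the radiolabeled reference ligand displaced by unlabeled test compound. Run in triplicate and reported as mean ± SD.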
SMILES,Activity (Mus musculus [1]),Ki [2],Activity (Mus musculus [3]),Ki [4]
O=C(/C=C/c1ccccc1)n1ccc2cc(I)ccc21,Active,8.4 nM,Active,
COc1ccc(/C=C/C(=O)n2ccc3cc(C)ccc32)cc1,,103 nM,,
COc1ccc2cc([C@H](C)C(=O)O)ccc2c1 [NAPROXEN],,,,5.7 nM
